Experimental data of several laboratories.
Lines come from different studies, so protocols differ.
Target: Cyclin-dependent kinase 16 (CDK16, Homo sapiens, UniProt Q00536)

Compound | test | conditions | remaining binding [%]
COCCOc1nc(-c2ccc(Cl)nc2)nc2c1CN(C(=O)c1ncn3ccccc13)CC2 | cell-free assay, competition with immobilised ligand | 0.1 µM | 100
O=C(NCCCN1CCOCC1)c1ccc(Nc2nccc(-c3cc4ccccc4s3)n2)cc1 | binding, competition with immobilised ligand | 1 µM | 75
C[C@H]1CCN(c2nccc(-c3cnn4ncccc34)n2)C1 | binding | 1 µM | 95
O=C(c1ccc(Nc2ncc(Cl)c(-c3ccc(Cl)s3)n2)cc1)N1CCC(N2CCCC2)CC1 | binding, competition with immobilised ligand | 1 µM | 0.2
CC(C)(C)c1ccc(-c2nc(CBr)nn2-c2cccc(O)c2)cc1 | cell-free assay, competition with immobilised ligand | 10 µM | 69
CN(C)c1nccc(-c2cnc3ncccn23)n1 | binding | 1 µM | 73
Nc1ncc2c(n1)-c1c([nH]c3ccc(C#CC4CC4)cc13)CCCC2 | binding, competition with immobilised ligand | 1 µM | 100
O=C(O)[C@@H]1[C@@H](Cn2nnc3ccccc3c2=O)CC[C@H]1C(=O)c1ccc(OCCC2CCOCC2)cc1 | cell-free assay, competition with immobilised ligand | 1 µM | 100
N[C@H]1CCN(c2nccc(-c3cnn4ncccc34)n2)C1 | binding | 1 µM | 100
O=C(Nc1c[nH]nc1C(=O)NC1CCNCC1)c1cc(F)cc(F)c1 | binding, competition with immobilised ligand | 1 µM | 12
C=CC(=O)N1CCC(C(=O)NCC(=O)N2CCN(c3nc(-c4cnc(N)nc4C(F)F)nc(N4CCOCC4)n3)CC2)CC1 | binding, competition with immobilised ligand | 1 µM | 100
Cc1cnc(Nc2ccc(C(=O)N3CCC(N4CCCC4)CC3)cc2)nc1-c1cc2ccccc2s1 | binding, competition with immobilised ligand | 1 µM | 3.9
CS(=O)(=O)NCC[C@H](NC(=O)c1cncc2c1cnn2-c1ccc(F)cc1)c1ccnc(S(C)(=O)=O)c1 | cell-free assay, competition with immobilised ligand | 1 µM | 100
COc1ncc2cc3ccccc3nc2c1C#N | cell-free assay, competition with immobilised ligand | 5 µM | 97
CC1CCCN1c1nccc(-c2cnn3ncccc23)n1 (stereo not shown) | binding | 1 µM | 100
COc1cnc(Nc2cccc(S(N)(=O)=O)c2)nc1N1CCN(c2ccccc2)C(=O)C1 | binding, competition with immobilised ligand | 1 µM | 92
Cc1c(NC(=O)c2cc(C(N)=O)nc3cc(F)ccc23)c(C(F)(F)F)nn1Cc1ccc(C(C)(C)C)cc1 | cell-free assay, competition with immobilised ligand | 1 µM | 100
CN(CCCC(F)(F)F)c1nccc(-c2cnn3ncccc23)n1 | binding | 1 µM | 100
C[C@@H]1CN(c2ccc3ncc(-c4ccc5[nH]nc(C6CC6)c5c4)n3n2)C[C@H](C)O1 | binding, competition with immobilised ligand | 0.5 µM | 100
O=C(NC[C@@H]1[C@H]2CN(C(=O)OCc3cc(C(F)(F)F)cc(C(F)(F)F)c3)C[C@@H]12)c1ccc2[nH]nnc2c1 | cell-free assay, competition with immobilised ligand | 1 µM | 100
c1cncc(-c2cccc(Nc3nccc(NC4CCCCC4)n3)c2)c1 | binding, competition with immobilised ligand | 10 µM | 95
O=C(Nc1ccc(Oc2ccc(F)cc2)cc1)N1CCc2ncccc2[C@H]1c1ccc(F)cc1 | cell-free assay, competition with immobilised ligand | 1 µM | 65
CN(c1nccc(-c2cnn3ncccc23)n1)C1CC1 | binding | 1 µM | 100
CN(c1ccnc(CNc2nc(Nc3ccc4c(c3)CC(=O)N4)ncc2C(F)(F)F)n1)S(C)(=O)=O | cell-free assay, competition with immobilised ligand | 1 µM | 82
N#Cc1ccccc1CSc1nnc2c(n1)[nH]c1ccccc12 | binding, competition with immobilised ligand | 10 µM | 100
